Measurements: ChEMBL document CHEMBL4342526, “Exploration of the Structural Space in 4(3H)-Quinazolinone Antibacterials” (J Med Chem, 2020)
≈ marks a conversion by molar mass, not a printed value.

Key:
[1] = tested on: Bacillus cereus; assay: Antibacterial activity against Bacillus cereus ATCC 13061 measured after 16 to 20 hrs by microdilution method; type: functional
In short: (§1)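 CLSI broth microdilution: two-fold serial dilutions in triplicate in cation-adjusted Mueller–Hinton broth with 2% NaCl, inoculum 5 × 10^5 CFU/mL, incubated at 37 °C for 16–20 h. MIC is the lowest concentration preventing visible growth.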

[2] = Selectivity index, ratio of IC50 for human HeLa cells to MIC for clindamycin/erythromycin/spectinomycin-resistant mec-positive Staphylococcus aureus NRS70; type: toxicity
In short: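 HeLa cytotoxicity by XTT assay in triplicate, IC50 by nonlinear regression; ratio IC50 over broth microdilution MIC against NRS70.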

[3] = Oral bioavailability in ICR mouse at 10 mg/kg administered via gavage by UV-UPLC analysis; type: ADME, organism-based; conditions: in vivo
[4] = tested on: Clostridioides difficile; assay: Antibacterial activity against Clostridium difficile ATCC 43255 measured after 16 to 20 hrs by microdilution method; type: functional
[5] = tested on: Staphylococcus aureus; assay: Bacteriostatic activity against clindamycin/erythromycin/spectinomycin-resistant mec-positive Staphylococcus aureus NRS70 assessed as log reduction in bacterial count at 0.5 to 16 times MIC by time-kill assay; type: functional
[6] = tested on: Staphylococcus aureus; assay: Antibacterial activity against Staphylococcus aureus ATCC 29213 measured after 16 to 20 hrs in presence of bovine serum albumin by microdilution method; type: functional
In short: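 S. aureus ATCC29213 MIC was run by CLSI microdilution in cation-adjusted Mueller–Hinton broth plus 2% NaCl, with and without 0.5% bovine serum albumin. Compounds were two-fold serially diluted in triplicate, inoculum was 5 × 10^5 CFU/mL, and plates were incubated at 37 °C for 16–20 h. The endpoint was the lowest concentration with no visible growth.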

[7] = tested on: Enterococcus faecalis; assay: Antibacterial activity against Enterococcus faecalis ATCC 29212 measured after 16 to 20 hrs by microdilution method; type: functional; in short: as §1
[8] = Elimination half life in ICR mouse at 10 mg/kg, iv by UV-UPLC analysis; type: ADME, organism-based; conditions: in vivo
In short: (§2)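 Female ICR mice, 6–8 weeks old, 20–25 g. Each received 50 μL by tail-vein injection (5 or 10 mg/kg) of a filter-sterilized 2 or 4 mg/mL solution in 20% DMSO/10% Tween-80/70% water. Terminal blood was collected and plasma harvested by centrifugation. Plasma was precipitated with acetonitrile containing internal standard, and the supernatant was analyzed by C18 UPLC with UV detection at 285 nm.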

[9] = tested on: Staphylococcus aureus; assay: (§3) Potentiation of piperacillin and tazobactam-induced bactericidal activity against methicillin resistant Staphylococcus aureus NRS70 infected in ICR mouse model of neutropenic thigh infection assessed as log reduction in bacterial count in thigh at 20 mg/kg, sc administered at 8 hrs interval for 3 times starting from 1 hr post infection and measured 24 hrs post infection; type: functional
In short: (§4)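 Neutropenic ICR mouse thigh model as above (cyclophosphamide 200 mg/kg ip days −4 and −1; NRS70 1 × 10^6 CFU/mL, 0.1 mL im right thigh); compound given with piperacillin 12 mg/kg plus tazobactam 1.5 mg/kg, sc in 10% DMSO/90% water every 8 h ×3 from 1 h; thigh CFU at 24 h; n = 8; mean ± SEM, ANOVA/Tukey.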

[10] = AUC (0 to last) in ICR mouse at 10 mg/kg, iv by UV-UPLC analysis; type: ADME, organism-based; design: dose 10 mg/kg, time 0 - last, route intravenous; conditions: in vivo; in short: as §2
[11] = AUC (0 to last) in ICR mouse at 10 mg/kg, po administered via gavage by UV-UPLC analysis; type: ADME, organism-based; design: dose 10 mg/kg, time 0 - last, route oral; conditions: in vivo
[12] = Protein binding in human plasma at 10 uM measured after 6 hrs UV-UPLC based rapid equilibrium dialysis method; type: ADME, cell-free
In short: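 Rapid equilibrium dialysis: human plasma was cleared by centrifugation and spiked from a 1 mM DMSO stock to a final 10 μM, against 0.1 M PBS pH 7.4. Dialysis ran 6 h at 37 °C with orbital shaking. Buffer (free) and plasma (total) aliquots were mixed with internal standard in acetonitrile and measured by UPLC-UV at 285 nm. B% = (Cp−Cf)/Cp×100.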

[13] = tested on: HeLa; assay: Cytotoxicity against human HeLa cells assessed as reduction in cell viability measured after 16 hrs by XTT assay; type: cell-based
In short: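 HeLa cells (ATCC CCL-2), run in triplicate. Viability was read by XTT, and IC50 was obtained by nonlinear regression.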

[14] = tested on: Staphylococcus aureus; assay: as §3, with “40” for “20”; type: functional; in short: as §4
[15] = tested on: Staphylococcus epidermidis; assay: Antibacterial activity against Staphylococcus epidermidis ATCC 35547 measured after 16 to 20 hrs by microdilution method; type: functional
In short: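 CLSI broth microdilution; two-fold serial compound dilutions in triplicate in cation-adjusted Mueller–Hinton broth with 2% NaCl, inoculum 5 × 10^5 CFU/mL; 37 °C for 16–20 h; MIC = lowest concentration with no visible growth.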

[16] = AUC (0 to infinity) in ICR mouse at 10 mg/kg, po administered via gavage by UV-UPLC analysis; type: ADME, organism-based; design: dose 10 mg/kg, route oral, time infinity; conditions: in vivo
[17] = Time at which plasma concentration stays above in vitro MIC for clindamycin/erythromycin/spectinomycin-resistant mec-positive Staphylococcus aureus NRS70 in ICR mouse at 10 mg/kg, iv; type: ADME, organism-based; conditions: in vivo
In short: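 Female ICR mice given single iv tail-vein dose (50 μL of 2 or 4 mg/mL in 20% DMSO/10% Tween-80/70% water); terminal blood at 5, 40 min, 2, 4, 8 h, n = 2 per time point; plasma acetonitrile-precipitated with internal standard, UPLC-UV 285 nm on C18; time above MIC read from concentration profile.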

[18] = Elimination half life in ICR mouse at 10 mg/kg, po administered via gavage by UV-UPLC analysis; type: ADME, organism-based; conditions: in vivo, read-out: beta t1/2 (converted)
[19] = tested on: Staphylococcus aureus; assay: […] activity against clindamycin/erythromycin/spectinomycin-resistant mec-positive Staphylococcus aureus NRS70 incubated for 16 to 20 hrs followed by re-plating on agar plate; type: functional; conditions: read-out: MBC99.9
[20] = AUC (0 to infinity) in ICR mouse at 10 mg/kg, iv by UV-UPLC analysis; type: ADME, organism-based; design: dose 10 mg/kg, time infinity, route intravenous; conditions: in vivo; in short: as §2
[21] = tested on: Staphylococcus aureus; assay: as §3, with “Bactericidal” for “Potentiation of piperacillin and tazobactam-induced bactericidal”; type: functional
In short: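 Female ICR mice (6–8 weeks, 20–25 g) made neutropenic with cyclophosphamide 200 mg/kg ip at 4 and 1 days pre-infection; 0.1 mL NRS70 at 1 × 10^6 CFU/mL in brain heart infusion injected into right thigh; drug in 10% DMSO/90% water sc every 8 h ×3 from 1 h post-infection; thigh CFU counted at 24 h; n = 8/group; mean ± SEM, one-way ANOVA with Tukey test.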

N#Cc1ccc(/C=C/c2nc3ccccc3c(=O)n2-c2cc(C(=O)O)ccc2F)cc1
MIC [1]: > 128 µg/mL
selectivity ratio [2]: 124
F [3]: 65%
MIC [4]: 128 µg/mL (≈ 311 µM)
log(activity) [5]: <3
MIC [6]: 2 µg/mL
MIC [7]: > 128 µg/mL
beta t1/2 [8]: 13.7 h
log(activity) [9]: 0.75
AUClast [10]: 1290 µg·min/mL
AUClast [11]: 840 µg·min/mL
PPB [12]: 95.4%
IC50 [13]: 62 µg/mL (≈ 151 µM)
log(activity) [14]: 1.33
MIC [15]: 0.25 µg/mL (≈ 0.608 µM)
AUC(0-inf) [16]: 16800 ng·h/mL
T>MIC [17]: 4 h
half-life [18]: 11.2 h
MBC [19]: > 128 µg/mL
AUC(0-inf) [20]: 22000 ng·h/mL
log(activity) [21]: 0.47
